SMILES strings stand for the structures. The source made the active and inactive calls.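 How the source made its calls: active means changes KCNQ2 potassium channel current, up or down, at some tested dose, giving a fitted dose response; inactive means no effect at any dose or no dose response.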

In the first assay the target is Potassium voltage-gated channel subfamily KQT member 2 (Rattus norvegicus) (UniProt O88943). As to the kind of experiment: blockers of KCNQ2 potassium current – automated electrophysiology, CHO cells, orthogonal assay, SAR follow-up (AID 602271). The note with it: automated patch clamp current. A digest of the protocol: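 Test system: CHO cells carrying KCNQ2 channels; Measured by: automated patch clamp, amphotericin B perforation, steady-state current at +40 mV; Probe or stimulus: depolarization from -90 mV to +40 mV, 2,000 ms; Dosing: multiple compound concentrations per compound; Evaluation: percent steady-state current change after compound versus pre-compound current.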
Potassium voltage-gated channel subfamily KQT member 2 (Rattus norvegicus), sequence (O88943 whole entry, looked up): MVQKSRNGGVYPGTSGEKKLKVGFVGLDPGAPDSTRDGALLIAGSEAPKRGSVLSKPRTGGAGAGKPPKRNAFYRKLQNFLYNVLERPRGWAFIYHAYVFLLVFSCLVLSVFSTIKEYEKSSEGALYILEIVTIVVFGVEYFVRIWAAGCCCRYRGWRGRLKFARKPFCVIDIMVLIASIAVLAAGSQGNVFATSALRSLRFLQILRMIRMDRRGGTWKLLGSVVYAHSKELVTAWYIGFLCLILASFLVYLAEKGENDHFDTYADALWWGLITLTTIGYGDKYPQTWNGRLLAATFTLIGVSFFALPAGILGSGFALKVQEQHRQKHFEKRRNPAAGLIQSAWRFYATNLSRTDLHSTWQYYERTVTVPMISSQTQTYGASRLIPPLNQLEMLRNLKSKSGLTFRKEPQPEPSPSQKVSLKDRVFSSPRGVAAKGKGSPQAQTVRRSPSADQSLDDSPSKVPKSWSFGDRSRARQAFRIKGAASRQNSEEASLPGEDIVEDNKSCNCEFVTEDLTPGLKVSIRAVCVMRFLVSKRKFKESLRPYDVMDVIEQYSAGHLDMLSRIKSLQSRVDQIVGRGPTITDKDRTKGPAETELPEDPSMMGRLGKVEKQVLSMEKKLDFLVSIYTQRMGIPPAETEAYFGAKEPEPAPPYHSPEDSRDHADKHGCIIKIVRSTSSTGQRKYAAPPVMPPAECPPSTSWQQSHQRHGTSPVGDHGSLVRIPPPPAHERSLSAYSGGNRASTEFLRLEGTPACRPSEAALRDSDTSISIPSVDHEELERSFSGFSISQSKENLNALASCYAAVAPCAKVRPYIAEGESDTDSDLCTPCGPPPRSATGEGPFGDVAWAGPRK
Turning to `O=C(Cc1cccc(Cl)c1)Nc1ccc(Cl)cc1Cl`, the IC50 is 1.52 µM.
As for `O=C(Cc1cccc(Cl)c1)Nc1cccc(N2CCCC2)c1`, the concentration for half-maximal inhibition (IC50) is 1.02 µM.
As for `CN(C)c1ccccc1NC(=O)Cc1cccc(Cl)c1`, the IC50 is 27.5 µM.
The same measure, in the same setting: in the case of `O=C(Cc1cccc(Cl)c1)Nc1ccccc1N1CCCCC1` it was 7.09 µM; in that of `COc1ccc(NC(=O)Cc2cccc(Cl)c2)c(OC)c1`, 1.24 µM.
For the compound `O=C(Cc1cccc(Cl)c1)Nc1ccc(N2CCCC2)cc1`, the IC50 was 8.66 µM.
On the same count and under the same terms, for `O=C(Cc1cccc(Cl)c1)Nc1ccccc1-n1cccc1` the value was 12.3 µM.

The assay is the same for the next values; noted with them: automated patch clamp current, at 30 µM (top of the series).
`O=C(Cc1cccc(Cl)c1)Nc1cccc2c1OCO2`: the “current change %, negative = inhibition” value was “inactive”.
The same measure, in the same setting: for `CCC(C(=O)N(C)c1ccccc1N1CCCC1)c1ccccc1` (configuration not stated) the value was “inactive”.
The same measure, in the same setting: in the case of `CN(Cc1ccccc1)c1ccccc1NC(=O)Cc1cccc(Cl)c1` it was “inactive”; in that of `CCN(C)c1ccccc1NC(=O)Cc1cccc(Cl)c1`, “inactive”.
Take `O=C(Cc1cccc(Cl)c1)Nc1cccc(F)c1F`: the “current change %, negative = inhibition” value was “inactive”.
Same read-out and setting: in the case of `O=C(Cc1cccc(Cl)c1)Nc1ccccc1N1CCCCCCC1` it was “inactive”.
Still for that read-out and setting: for `O=C(Cc1cccc(Cl)c1)Nc1ccccc1N1CCOCC1` the value was “inactive”; for `O=C(Cc1cccc(Cl)c1)Nc1ccccc1F`, “inactive”.
On the same count and under the same terms, in the case of `O=C(Cc1cccc(Cl)c1)Nc1ccc(F)cc1F` it was “inactive”.
With `CN(C(=O)Cc1ccccc1)c1ccccc1N1CCCC1`, the “current change %, negative = inhibition” value was “inactive”.

The IC50 is the midpoint of a concentration-inhibition curve.

These data come from PubChem BioAssay AID602271 (Johns Hopkins Ion Channel Center, 2012).
